Assays:
[1] = target: T1, Adrenergic receptor alpha-1 (Rattus norvegicus, UniProt P15823+P23944+P43140); assay: Binding affinity to alpha-1 adrenergic receptor determined by measurement of [3H]prazosin displacement from rat cortical membrane
T1 sequence (P15823 whole entry): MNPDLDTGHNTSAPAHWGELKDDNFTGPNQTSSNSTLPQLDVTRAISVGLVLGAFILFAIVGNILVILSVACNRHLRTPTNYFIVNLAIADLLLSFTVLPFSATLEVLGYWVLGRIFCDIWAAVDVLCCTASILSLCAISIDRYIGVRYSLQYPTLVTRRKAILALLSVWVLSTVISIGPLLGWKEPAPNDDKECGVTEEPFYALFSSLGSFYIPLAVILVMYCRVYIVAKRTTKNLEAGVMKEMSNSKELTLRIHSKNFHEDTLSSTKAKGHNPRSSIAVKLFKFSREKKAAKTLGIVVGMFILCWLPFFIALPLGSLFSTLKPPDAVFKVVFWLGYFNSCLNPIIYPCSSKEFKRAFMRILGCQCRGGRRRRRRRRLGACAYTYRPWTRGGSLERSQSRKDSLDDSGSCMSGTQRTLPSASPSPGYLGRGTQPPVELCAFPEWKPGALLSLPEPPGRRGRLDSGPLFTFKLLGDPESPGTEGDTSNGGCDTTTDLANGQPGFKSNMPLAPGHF
T1 sequence (P23944 whole entry): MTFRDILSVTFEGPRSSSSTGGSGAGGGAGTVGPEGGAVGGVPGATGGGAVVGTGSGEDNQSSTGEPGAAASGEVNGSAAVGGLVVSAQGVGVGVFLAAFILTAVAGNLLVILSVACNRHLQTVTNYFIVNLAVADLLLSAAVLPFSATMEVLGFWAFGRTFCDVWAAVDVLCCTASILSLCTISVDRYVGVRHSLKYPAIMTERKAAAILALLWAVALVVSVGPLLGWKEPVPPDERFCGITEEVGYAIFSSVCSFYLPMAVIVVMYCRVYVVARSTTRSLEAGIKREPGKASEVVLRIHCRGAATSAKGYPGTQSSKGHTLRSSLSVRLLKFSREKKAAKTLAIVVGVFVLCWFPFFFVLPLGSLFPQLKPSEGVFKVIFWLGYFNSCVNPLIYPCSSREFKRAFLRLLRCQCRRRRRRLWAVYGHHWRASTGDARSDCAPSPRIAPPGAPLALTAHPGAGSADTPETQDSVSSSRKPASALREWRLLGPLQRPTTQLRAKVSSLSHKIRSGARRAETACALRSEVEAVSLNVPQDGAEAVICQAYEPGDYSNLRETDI
T1 sequence (P43140 whole entry): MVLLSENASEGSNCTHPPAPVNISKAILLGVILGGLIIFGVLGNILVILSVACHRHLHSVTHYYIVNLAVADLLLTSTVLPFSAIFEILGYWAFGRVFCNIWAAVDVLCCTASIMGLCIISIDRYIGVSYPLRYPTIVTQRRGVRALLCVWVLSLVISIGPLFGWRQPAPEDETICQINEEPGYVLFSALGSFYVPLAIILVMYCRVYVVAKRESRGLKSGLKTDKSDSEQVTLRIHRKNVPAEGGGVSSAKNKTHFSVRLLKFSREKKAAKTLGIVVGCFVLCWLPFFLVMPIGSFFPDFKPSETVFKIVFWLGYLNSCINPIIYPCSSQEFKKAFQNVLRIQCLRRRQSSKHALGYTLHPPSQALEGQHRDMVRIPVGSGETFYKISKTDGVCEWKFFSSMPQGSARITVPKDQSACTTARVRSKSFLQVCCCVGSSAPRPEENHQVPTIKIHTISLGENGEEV
Method in brief: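 Male Sprague-Dawley rat (150-200 g) cerebral cortex membranes, washed in 50 mM Tris-HCl/0.5 mM EDTA pH 7.4. 250 µg membrane protein incubated with 0.5 nM [3H]prazosin for 30 min at 25 °C in a 0.5 mL volume. Nonspecific binding defined by 10 µM phentolamine. IC50 estimated graphically; Ki calculated by Cheng-Prusoff.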

[2] = target: T2, Adrenergic receptor alpha-2 (Rattus norvegicus, UniProt P22086+P19328+P22909); assay: Binding affinity to alpha-2 adrenergic receptor determined by measurement of [3H]yohimbine displacement from rat cortical membrane
T2 sequence (P22086 whole entry): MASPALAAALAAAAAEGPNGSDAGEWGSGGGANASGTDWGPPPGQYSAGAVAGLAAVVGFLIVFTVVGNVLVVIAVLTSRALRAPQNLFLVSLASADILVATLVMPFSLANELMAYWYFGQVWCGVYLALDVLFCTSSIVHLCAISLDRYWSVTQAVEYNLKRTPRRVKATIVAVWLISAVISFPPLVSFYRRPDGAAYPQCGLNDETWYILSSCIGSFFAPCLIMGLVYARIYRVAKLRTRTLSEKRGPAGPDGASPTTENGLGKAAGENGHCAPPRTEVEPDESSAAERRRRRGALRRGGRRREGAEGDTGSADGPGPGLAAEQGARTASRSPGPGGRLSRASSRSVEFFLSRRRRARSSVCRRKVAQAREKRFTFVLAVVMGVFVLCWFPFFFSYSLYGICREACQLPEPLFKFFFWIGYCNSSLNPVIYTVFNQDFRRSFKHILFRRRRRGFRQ
T2 sequence (P19328 whole entry): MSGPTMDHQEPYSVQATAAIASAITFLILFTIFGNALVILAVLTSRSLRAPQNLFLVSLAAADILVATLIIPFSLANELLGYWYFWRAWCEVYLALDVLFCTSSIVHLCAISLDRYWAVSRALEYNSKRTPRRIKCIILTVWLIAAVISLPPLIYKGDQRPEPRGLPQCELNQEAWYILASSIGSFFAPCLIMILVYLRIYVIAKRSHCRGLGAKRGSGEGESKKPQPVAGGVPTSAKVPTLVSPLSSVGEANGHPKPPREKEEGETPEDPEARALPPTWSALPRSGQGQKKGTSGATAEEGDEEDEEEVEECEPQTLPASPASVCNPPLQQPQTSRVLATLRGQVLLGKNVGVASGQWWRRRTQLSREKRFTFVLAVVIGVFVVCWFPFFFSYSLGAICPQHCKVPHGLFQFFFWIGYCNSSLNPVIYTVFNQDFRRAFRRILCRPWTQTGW
T2 sequence (P22909 whole entry): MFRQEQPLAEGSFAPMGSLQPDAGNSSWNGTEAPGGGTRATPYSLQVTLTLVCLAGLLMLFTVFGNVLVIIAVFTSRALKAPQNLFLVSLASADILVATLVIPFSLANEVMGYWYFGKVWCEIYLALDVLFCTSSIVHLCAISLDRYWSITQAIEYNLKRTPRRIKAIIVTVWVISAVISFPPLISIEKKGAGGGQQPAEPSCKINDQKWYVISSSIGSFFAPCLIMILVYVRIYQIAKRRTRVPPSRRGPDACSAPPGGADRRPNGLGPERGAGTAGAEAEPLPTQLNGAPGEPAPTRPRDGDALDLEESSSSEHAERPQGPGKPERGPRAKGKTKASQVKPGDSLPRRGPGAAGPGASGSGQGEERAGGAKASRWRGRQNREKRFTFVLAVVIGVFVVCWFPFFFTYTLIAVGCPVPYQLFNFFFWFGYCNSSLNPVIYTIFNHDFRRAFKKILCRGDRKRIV

SMILES: COc1ccc2c(c1OC)CCN1C[C@H]3CCCN(S(C)(=O)=O)[C@H]3C[C@@H]21
- Log Ki [1]: -4.42
- Log Ki [2]: -7.94

SMILES: CS(=O)(=O)N1CCC[C@H]2CN3CCc4ccccc4[C@@H]3C[C@H]21
- Log Ki [1]: -5.58
- Log Ki [2]: -5.96

SMILES: COc1ccc2c(c1)CCN1C[C@H]3CCCN(S(=O)(=O)CCl)[C@@H]3C[C@@H]21
- Log Ki [1]: -5.13
- Log Ki [2]: -8.95

SMILES: CS(=O)(=O)N1CCC[C@H]2[C@H]3c4cc5c(cc4CCN3CC[C@@H]21)OCO5
- Log Ki [1]: -5.06
- Log Ki [2]: -6.4

SMILES: CCCCS(=O)(=O)N1CCC[C@H]2CN3CCc4ccccc4[C@@H]3C[C@@H]21
- Log Ki [1]: -5.3
- Log Ki [2]: -7.42

SMILES: CS(=O)(=O)N1CCC[C@@H]2CN(CCc3ccccc3)CC[C@@H]21
- Log Ki [1]: -5.51
- Log Ki [2]: -6.12

SMILES: CCCCS(=O)(=O)N1CCC[C@H]2CN3CCc4ccccc4[C@@H]3C[C@H]21
- Log Ki [1]: -5.76
- Log Ki [2]: -5.82

SMILES: Nc1ccc(S(=O)(=O)N2CCC[C@@H]3CN4CCc5ccccc5[C@@H]4C[C@@H]32)cc1
- Log Ki [1]: -5.33
- Log Ki [2]: -8.66

SMILES: COc1ccc2c(c1)CCN1C[C@@H]3CCCN(S(C)(=O)=O)[C@@H]3C[C@@H]21
- Log Ki [1]: -4.85
- Log Ki [2]: -6.88

SMILES: CS(=O)(=O)N1CCC[C@@H]2CN3CCc4c([nH]c5ccccc45)[C@@H]3C[C@@H]21
- Log Ki [1]: -4.8
- Log Ki [2]: -7.78

SMILES: CS(=O)(=O)N1CCC[C@H]2CN3CCc4ccccc4[C@@H]3C[C@@H]21
- Log Ki [1]: -5.65
- Log Ki [2]: -7.25

SMILES: CS(=O)(=O)N1CCC[C@@H]2CN3CCc4ccc(F)cc4[C@@H]3C[C@@H]21
- Log Ki [1]: -5.21
- Log Ki [2]: -8.04

SMILES: COc1cc2c(cc1Br)[C@@H]1C[C@@H]3[C@H](CCCN3S(C)(=O)=O)CN1CC2
- Log Ki [1]: -5.25
- Log Ki [2]: -8.3

SMILES: CS(=O)(=O)N1CCC[C@@H]2CN3CCc4cc5c(cc4[C@@H]3C[C@H]21)OCO5
- Log Ki [1]: -5.32
- Log Ki [2]: -9.19

SMILES: COc1cc2c(cc1OC)[C@@H]1C[C@H]3[C@H](CCCN3S(=O)(=O)CC(C)C)CN1CC2
- Log Ki [1]: -4.46
- Log Ki [2]: -8.1

SMILES: Cc1ccc2c(c1)CCN1C[C@H]3CCCN(S(C)(=O)=O)[C@H]3C[C@@H]21
- Log Ki [1]: -4.89
- Log Ki [2]: -9.15

SMILES: O=S(=O)(c1ccc(F)cc1)N1CCC[C@@H]2CN3CCc4ccccc4[C@@H]3C[C@@H]21
- Log Ki [1]: -5.38
- Log Ki [2]: -8.69

SMILES: C=CS(=O)(=O)N1CCC[C@@H]2CN3CCc4cc(OC)ccc4[C@@H]3C[C@@H]21
- Log Ki [1]: -5.33
- Log Ki [2]: -8.82

SMILES: COc1ccc2c(c1)CCN1C[C@@H]3CCCN(S(C)(=O)=O)[C@H]3C[C@@H]21
- Log Ki [1]: -5.2
- Log Ki [2]: -7.84

SMILES: CS(=O)(=O)N1CCC[C@H]2CN3CCc4cc5c(cc4[C@@H]3C[C@H]21)OCO5
- Log Ki [1]: -5.95
- Log Ki [2]: -7.24

SMILES: COc1ccc(OC)c2c1CCN1C[C@H]3CCCN(S(C)(=O)=O)[C@H]3C[C@@H]21
- Log Ki [1]: -5.63
- Log Ki [2]: -7.37

SMILES: CS(=O)(=O)N1CC[C@@H]2CN3CCc4ccccc4[C@@H]3C[C@@H]2C1
- Log Ki [1]: -5.8
- Log Ki [2]: -7.54

SMILES: CS(=O)(=O)N1CCC[C@@H]2CN3CCc4cc(O)ccc4[C@@H]3C[C@@H]21
- Log Ki [1]: -5.27
- Log Ki [2]: -8.2

SMILES: COc1ccc2c(c1Br)CCN1C[C@H]3CCCN(S(C)(=O)=O)[C@@H]3C[C@@H]21
- Log Ki [1]: -5.35
- Log Ki [2]: -8.3

SMILES: CN1C[C@@H]2CCCN(S(C)(=O)=O)[C@@H]2C[C@H]1c1ccc2c(c1)OCO2
- Log Ki [1]: -5.55
- Log Ki [2]: -6.13

SMILES: COc1cc2c(cc1OC)[C@@H]1C[C@H]3[C@H](CCCN3S(C)(=O)=O)CN1C(C)C2 (stereo partly drawn)
- Log Ki [1]: -4.93
- Log Ki [2]: -7.08

SMILES: COc1ccc2c(c1)CCN1C[C@H]3CCCN(S(=O)(=O)N(C)C)[C@H]3C[C@@H]21
- Log Ki [1]: -5.25
- Log Ki [2]: -8.66

SMILES: COc1ccc2c(c1)CCN1C[C@H]3CCCN(S(N)(=O)=O)[C@H]3C[C@@H]21
- Log Ki [1]: -4.92
- Log Ki [2]: -8.43

SMILES: COc1cccc2c1[C@@H]1C[C@H]3[C@H](CCCN3S(C)(=O)=O)CN1CC2
- Log Ki [1]: -5.48
- Log Ki [2]: -8.65

SMILES: CS(=O)(=O)N1CC[C@H]2C[C@H]3c4ccccc4CCN3C[C@H]2C1
- Log Ki [1]: -5.2
- Log Ki [2]: -6.4

SMILES: COc1ccc2c(c1)CCN1C[C@H]3CCCN(S(=O)(=O)c4cccs4)[C@@H]3C[C@@H]21
- Log Ki [1]: -5.01
- Log Ki [2]: -8.83

SMILES: CC(C)CS(=O)(=O)N(C)[C@@H]1CCN2CCc3ccccc3[C@@H]2C1
- Log Ki [1]: -5.7
- Log Ki [2]: -8.04

SMILES: CN1C[C@H]2CCCN(S(C)(=O)=O)[C@H]2C[C@H]1c1ccc2c(c1)OCO2
- Log Ki [1]: -4.82
- Log Ki [2]: -5.38

SMILES: COc1ccc2c(c1)CCN1C[C@H]3CCCN(S(=O)(=O)NC(C)(C)C)[C@H]3C[C@@H]21
- Log Ki [1]: -5.26
- Log Ki [2]: -7.78
